The values below come from ChEMBL document CHEMBL1126625, “7-Azetidinylquinolones as antibacterial agents. Synthesis and structure-activity relationships” (J Med Chem, 1993).

Common to all, as to format: functional
In test [1] the test system is Pseudomonas aeruginosa. Nature of the test: Efficacy on systemic infections after oral administration in mice was determined against Pseudomonas aeruginosa HS-116. An outline of the steps: (§1)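 Mouse protection test using 4 groups of 10 mice. Mice were infected intraperitoneally with a bacterial suspension slightly above LD100. A single oral dose was given immediately after infection, with four doses, one per group, chosen from in vitro activity. Survival was scored after one week, and ED50 (total mg/kg protecting 50% of mice) was interpolated from group survival rates.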

Test [2] has as its system Klebsiella pneumoniae. Nature of the test: Minimum inhibitory concentration (MIC)preventing growth of Klebsiella pneumoniae.
Test [3] concerns Bacillus subtilis. Nature of the test: Minimum inhibitory concentration (MIC) preventing growth of Bacillus subtilis.
Test [4] has as its system Enterobacter cloacae. Briefly: Minimum inhibitory concentration (MIC)preventing growth of Enterobacter cloacae.
Test [5] has as its system Pseudomonas aeruginosa. Briefly: Minimum inhibitory concentration (MIC)preventing growth of Pseudomonas aeruginosa.
The subject of test [6] is Enterococcus faecalis. Briefly: Minimum inhibitory concentration (MIC) preventing growth of Streptococcus faecalis ATCC 10541.
The subject of test [7] is Staphylococcus aureus. Briefly: Minimum inhibitory concentration (MIC) preventing growth of […].
For test [8], the system named is Staphylococcus aureus. Nature of the test: Efficacy on systemic infections after oral administration in mice was determined against […] HS-93. An outline of the steps: as §1
The subject of test [9] is Escherichia coli. Nature of the test: Minimum inhibitory concentration (MIC)preventing growth of Escherichia coli.
Test [10] has as its system Bacillus cereus. Briefly: Minimum inhibitory concentration (MIC) preventing growth of Bacillus cereus.
In test [11] the test system is Morganella morganii. Nature of the test: Minimum inhibitory concentration (MIC) preventing growth of Morganella morganii.
For test [12], the system named is Proteus vulgaris. Nature of the test: Minimum inhibitory concentration (MIC) preventing growth of Proteus vulgaris.
Test [13] concerns Escherichia coli. Briefly: Efficacy on systemic infections after oral administration in mice was determined against Escherichia coli HM-42. An outline of the steps:
as §1

For test [14], the system named is Staphylococcus epidermidis. Nature of the test: Minimum inhibitory concentration (MIC) preventing growth of Staphylococcus epidermidis.

Values after ≈ are worked out from the molar mass of the structure shown.

One may read the ED50 as the dose that gives a 50% effect, or the effect in half of the subjects. One may read the MIC as the smallest concentration in the dilution series that meets the test's criterion for growth inhibition. Read a low MIC as inhibition by little substance. `CC1(N)CN(c2c(F)c(N)c3c(=O)c(C(=O)O)cn(C4CC4)c3c2F)C1`: the ED50 in test [1] was 71 mg/kg; in [8] it was 7.2 mg/kg; in [13], 3.3 mg/kg. Moreover, the minimum inhibitory concentration (MIC) turned out to be 0.015 µg/mL (≈ 0.0412 µM) in test [2]; 0.015 µg/mL (≈ 0.0412 µM) in [3]; 0.015 µg/mL (≈ 0.0412 µM) in test [4]; 0.5 µg/mL (≈ 1.37 µM) in test [5]; 0.25 µg/mL (≈ 0.686 µM) in test [6]; 0.06 µg/mL (≈ 0.165 µM) in [7]. The MIC in test [9] was 0.015 µg/mL (≈ 0.0412 µM); in test [10], 0.06 µg/mL (≈ 0.165 µM); in test [11] it was 0.015 µg/mL (≈ 0.0412 µM); in test [12] it was 0.12 µg/mL (≈ 0.329 µM); in [14] it was 0.06 µg/mL (≈ 0.165 µM).

Regarding `NC1CN(c2nc3c(cc2F)c(=O)c(C(=O)O)cn3-c2ccc(F)cc2F)C1`, the figures for the ED50 in test [1], in test [8] and in [13] were 75.2 mg/kg, 5.3 mg/kg and 1.5 mg/kg, respectively. Further, the minimum inhibitory concentration (MIC) in test [2] was found to be 0.015 µg/mL (≈ 0.0384 µM); in test [3] it was 0.12 µg/mL (≈ 0.307 µM); in [4], 0.12 µg/mL (≈ 0.307 µM); in [5], 2 µg/mL (≈ 5.12 µM); in test [6] it was 2 µg/mL (≈ 5.12 µM); in [7], 0.25 µg/mL (≈ 0.64 µM). Moreover, the minimum inhibitory concentration (MIC) in test [9] stood at 0.12 µg/mL (≈ 0.307 µM); in test [10], 0.25 µg/mL (≈ 0.64 µM); in test [11], 0.25 µg/mL (≈ 0.64 µM); in [12], 0.5 µg/mL (≈ 1.28 µM); in test [14], 0.25 µg/mL (≈ 0.64 µM).

For `CN(C)C1(C)CN(c2cc3c(cc2F)c(=O)c(C(=O)O)cn3C2CC2)C1`, the ED50 in test [1] came to 296 mg/kg; in [8], 16.1 mg/kg; in test [13], 2.7 mg/kg. Also, the MIC in test [2] was found to be 0.25 µg/mL (≈ 0.696 µM); in [3] it was 0.06 µg/mL (≈ 0.167 µM); in [4], 0.25 µg/mL (≈ 0.696 µM); in test [5] it was 4 µg/mL (≈ 11.1 µM); in test [6], 2 µg/mL (≈ 5.56 µM); in test [7], 0.25 µg/mL (≈ 0.696 µM). For the same compound, the minimal inhibitory concentration (MIC) in test [9] is 0.25 µg/mL (≈ 0.696 µM); in test [10], 0.25 µg/mL (≈ 0.696 µM); in test [11], 0.25 µg/mL (≈ 0.696 µM); in test [12] it was 0.5 µg/mL (≈ 1.39 µM); in test [14] it was 0.25 µg/mL (≈ 0.696 µM).

For `CC1(N)CN(c2c(F)cc3c(=O)c(C(=O)O)cn(-c4ccc(F)cc4)c3c2F)C1`, the ED50 in test [1] stood at 159 mg/kg; in test [8], 10.9 mg/kg; in test [13], 3.2 mg/kg. Further, the minimal inhibitory concentration (MIC) in test [2] was determined as 0.015 µg/mL (≈ 0.0372 µM); in test [3], 0.12 µg/mL (≈ 0.298 µM); in test [4], 0.25 µg/mL (≈ 0.62 µM); in test [5], 2 µg/mL (≈ 4.96 µM); in test [6] it was 2 µg/mL (≈ 4.96 µM); in [7], 0.12 µg/mL (≈ 0.298 µM). Moreover, the minimum inhibitory concentration (MIC) turned out to be 0.25 µg/mL (≈ 0.62 µM) in test [9]; 0.12 µg/mL (≈ 0.298 µM) in test [10]; 0.25 µg/mL (≈ 0.62 µM) in test [11]; 1 µg/mL (≈ 2.48 µM) in test [12]; 0.12 µg/mL (≈ 0.298 µM) in test [14].

As to `CCn1cc(C(=O)O)c(=O)c2cc(F)c(N3CC(C)(N)C3)c(F)c21`, the ED50 in test [1] came to 57.3 mg/kg; in [8] it was 8.2 mg/kg; in test [13] it was 4.1 mg/kg. In addition, the minimal inhibitory concentration (MIC) was determined as 0.015 µg/mL (≈ 0.0445 µM) in test [2]; 0.12 µg/mL (≈ 0.356 µM) in [3]; 0.12 µg/mL (≈ 0.356 µM) in test [4]; 2 µg/mL (≈ 5.93 µM) in [5]; 2 µg/mL (≈ 5.93 µM) in test [6]; 0.5 µg/mL (≈ 1.48 µM) in [7]. Further, the MIC came out at 0.12 µg/mL (≈ 0.356 µM) in [9]; 0.5 µg/mL (≈ 1.48 µM) in [10]; 0.12 µg/mL (≈ 0.356 µM) in [11]; 1 µg/mL (≈ 2.96 µM) in [12]; 0.5 µg/mL (≈ 1.48 µM) in test [14].

For the compound `CN(C)C1(C)CN(c2c(F)cc3c(=O)c(C(=O)O)cn(C4CC4)c3c2F)C1`, the ED50 in test [1] amounted to 70.2 mg/kg; in test [8], 7.4 mg/kg; in [13], 1.4 mg/kg. Further, the MIC in test [2] came to 0.25 µg/mL (≈ 0.662 µM); in [3], 0.06 µg/mL (≈ 0.159 µM); in test [4], 0.12 µg/mL (≈ 0.318 µM); in [5], 2 µg/mL (≈ 5.3 µM); in test [6], 1 µg/mL (≈ 2.65 µM); in test [7] it was 0.25 µg/mL (≈ 0.662 µM). Besides, the MIC in test [9] was 0.12 µg/mL (≈ 0.318 µM); in [10], 0.25 µg/mL (≈ 0.662 µM); in [11], 0.25 µg/mL (≈ 0.662 µM); in [12] it was 0.5 µg/mL (≈ 1.32 µM); in test [14], 0.25 µg/mL (≈ 0.662 µM).
